Test results published in ChEMBL document CHEMBL4706708, “Improving the solubility of anti-proliferative thieno[2,3-b]quinoline-2-carboxamides” (Bioorg Med Chem, 2021).
Values after ≈ are worked out from the molar mass of the structure shown.

Columns and labels:
MDA-MB-231 [1] = experiment: Antiproliferative activity against human MDA-MB-231 cells assessed as cell growth at 1 uM measured after 3 days by [3H]-thymidine incorporation assay relative to control; format: functional; conditions: MDA-MB-231, 72 h, time 3 day, read-out: Activity
Outline: (§1)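 HCT116 and MDA-MB-231 cells from ATCC, seeded at 3000 cells/well, exposed to inhibitor for three days; 0.04 µCi 3H-thymidine added per well 5 h before harvest onto glass fibre filters, incorporation counted by scintillation and expressed relative to untreated controls. Triplicate wells, at least two independent experiments. Single-point screen at 1 µM; IC50 determined from varying concentrations.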

MDA-MB-231 [2] = experiment: Antiproliferative activity against human MDA-MB-231 cells assessed as cell growth inhibition measured after 3 days by [3H]-thymidine incorporation assay; format: functional, cell-based; outline: as §1
HCT-116 [3] = experiment: Antiproliferative activity against human HCT-116 cells assessed as cell growth at 1 uM measured after 3 days by [3H]-thymidine incorporation assay relative to control; format: functional; conditions: HCT-116, 72 h, time 3 day, read-out: Activity; outline: as §1
[4] = Thermodynamic solubility of compound in water measured after 15 mins RP-HPLC analysis; format: physicochemical; conditions: read-out: Therm_solubility
HCT-116 [5] = experiment: Antiproliferative activity against human HCT-116 cells assessed as cell growth inhibition measured after 3 days by [3H]-thymidine incorporation assay; format: functional, cell-based; outline: as §1
[6] = Stability in water measured after 15 mins RP-HPLC analysis; format: physicochemical; conditions: buffer, 0.25 h

| SMILES | IC50 (MDA-MB-231 [2]) | solubility thermodynamic at 0.25 h [4] | IC50 (HCT-116 [5]) | Stabilty [6] | growth at 1 µM (MDA-MB-231 [1]) | growth at 1 µM (HCT-116 [3]) |
| --- | --- | --- | --- | --- | --- | --- |
| CC(=O)c1cc2c(N)c(C(=O)Nc3cccc(Br)c3C)sc2nc1C | 219 nM | 1.15 µg/mL (≈ 2.75 µM) | 183 nM |  | 11% | 4% |
| Cc1nc2sc(C(=O)Nc3cccc(Cl)c3C)c(N)c2cc1C(C)O (stereo not drawn) | 76 nM | 2.41 µg/mL (≈ 6.41 µM) | 72 nM |  | 11.7% | 2.2% |
| CC(=O)c1cc2c(N)c(C(=O)Nc3cccc4c3OCCO4)sc2nc1C |  | 0.26 µg/mL (≈ 0.678 µM) |  | Unstable | 104% | 72.5% |
| CC(=O)c1cc2c(N)c(C(=O)Nc3ccnc4ccccc34)sc2nc1C |  | 0.26 µg/mL (≈ 0.691 µM) |  | Unstable | 91.6% | 102% |
| CC(=O)c1cc2c(N)c(C(=O)Nc3cccc(C)c3C)sc2nc1C | 506 nM | 0.68 µg/mL (≈ 1.92 µM) | 422 nM |  | 8.9% | 2.1% |
| CC(=O)c1cc2c(N)c(C(=O)Nc3cccc(Cl)c3C)sc2nc1C | 636 nM | 1.63 µg/mL (≈ 4.36 µM) | 573 nM |  | 13.7% | 10% |
| Nc1c(C(=O)Nc2ccncc2)sc2nc3c(cc12)C(=O)CCC3 |  | 1.54 µg/mL (≈ 4.55 µM) |  |  | 108% | 110% |
| Nc1c(C(=O)Nc2cccc3ncccc23)sc2nc3c(cc12)C(=O)CCC3 |  | 0.41 µg/mL (≈ 1.06 µM) |  |  | 96.9% | 96.3% |

Now from value to compound, other results behind:

| IC50 (MDA-MB-231 [2]) | solubility thermodynamic at 0.25 h [4] | IC50 (HCT-116 [5]) | Stabilty [6] | SMILES | growth at 1 µM (MDA-MB-231 [1]) | growth at 1 µM (HCT-116 [3]) |
| --- | --- | --- | --- | --- | --- | --- |
| 122 nM | 0.61 µg/mL (≈ 1.2 µM) | 151 nM |  | Cc1c(Br)cccc1NC(=O)c1sc2nc3c(cc2c1N)CN(Cc1ccccc1)CC3 | 3.5% | 1% |
| 633 nM | 1.08 µg/mL (≈ 2.88 µM) | 591 nM |  | CC(=O)c1cc2c(N)c(C(=O)Nc3cccc4ccccc34)sc2nc1C | 13.6% | 7.8% |
|  | 0.44 µg/mL (≈ 1.14 µM) |  | Unstable | Cc1c(Cl)cccc1NC(=O)c1sc2nc3c(cc2c1N)CN(C)CC3 | 95.3% | 101% |
| > 1000 nM | 1.31 µg/mL (≈ 2.64 µM) | > 1000 nM |  | Cc1c(NC(=O)c2sc3nc4c(cc3c2N)CN(Cc2ccccc2)CC4)cccc1C(F)(F)F | 61.5% | 69.7% |
| 150 nM | 0.77 µg/mL (≈ 1.66 µM) | 193 nM |  | Cc1c(Cl)cccc1NC(=O)c1sc2nc3c(cc2c1N)CN(Cc1ccccc1)CC3 | 4% | 2.3% |
|  | 1.15 µg/mL (≈ 3.08 µM) |  | Unstable | Cc1c(Cl)cccc1NC(=O)c1sc2nc3c(cc2c1N)COCC3 | 50.9% | 78.1% |
| 644 nM | 3.97 µg/mL (≈ 8.55 µM) | 640 nM |  | Nc1c(C(=O)Nc2cccc3ccccc23)sc2nc3c(cc12)CN(Cc1ccccc1)CC3 | 19.3% | 4.7% |
| 81 nM | 2.21 µg/mL (≈ 5.85 µM) | 171 nM |  | Cc1nc2sc(C(=O)Nc3cccc4ccccc34)c(N)c2cc1C(C)O (stereo not drawn) | 9.9% | 1.7% |
| 162 nM | 1.72 µg/mL (≈ 3.89 µM) | 201 nM |  | Cc1cccc(NC(=O)c2sc3nc4c(cc3c2N)CN(Cc2ccccc2)CC4)c1C | 4% | 1.5% |
|  | 0.213 µg/mL (≈ 0.474 µM) |  |  | Nc1c(C(=O)Nc2cccc(Cl)c2)sc2nc3c(cc12)CN(Cc1ccccc1)CC3 | 80.5% | 89.9% |
|  | 0.84 µg/mL (≈ 1.88 µM) |  |  | Cc1c(F)cccc1NC(=O)c1sc2nc3c(cc2c1N)CN(Cc1ccccc1)CC3 | 97.3% | 98.1% |
